What was measured:
MSI = assay: FP MSI RNA binding assay, statement does not separate MSI1 and MSI2; design: species or system human; conditions: 10 μM
LIN28A [1] = target: T1, LIN28A (Homo sapiens, UniProt Q9H9Z2); assay: Orthogonal SYBR-based EMSA, inhibition of RNA binding to LIN28A; conditions: 1 mM (LC), MSI Oligo #2 200 pmols, 1000 ng protein
T1 sequence (Q9H9Z2 1-209): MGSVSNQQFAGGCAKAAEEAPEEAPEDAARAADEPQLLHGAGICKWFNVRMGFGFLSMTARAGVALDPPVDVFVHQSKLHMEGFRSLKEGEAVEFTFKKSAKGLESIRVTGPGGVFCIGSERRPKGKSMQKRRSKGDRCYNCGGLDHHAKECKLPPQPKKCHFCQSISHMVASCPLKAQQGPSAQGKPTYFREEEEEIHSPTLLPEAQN
Method in brief: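 GST-LIN28A (1000 ng, E. coli-expressed) pre-incubated 30 min at room temperature in EMSA buffer with 1% DMSO, 10 μM test compound or 1 mM oleic acid. Then 200 pmols 15-nt ssRNA MSI Oligo #2 added for 30 min more (20 μL). Native 10% polyacrylamide TBE gel in chilled 0.5X TBE at 4°C, 100V, 2–2.5 h. 2X SYBR Safe stain, imaged. At least two repeats.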

MSI1 [2] = target: T2, MSI1 (Homo sapiens, UniProt O43347); assay: Orthogonal SYBR-based EMSA, inhibition of RNA binding to MSI1; conditions: 1 mM (LC), MSI Oligo #2 200 pmols, 1000 ng protein
T2 sequence (O43347 whole entry): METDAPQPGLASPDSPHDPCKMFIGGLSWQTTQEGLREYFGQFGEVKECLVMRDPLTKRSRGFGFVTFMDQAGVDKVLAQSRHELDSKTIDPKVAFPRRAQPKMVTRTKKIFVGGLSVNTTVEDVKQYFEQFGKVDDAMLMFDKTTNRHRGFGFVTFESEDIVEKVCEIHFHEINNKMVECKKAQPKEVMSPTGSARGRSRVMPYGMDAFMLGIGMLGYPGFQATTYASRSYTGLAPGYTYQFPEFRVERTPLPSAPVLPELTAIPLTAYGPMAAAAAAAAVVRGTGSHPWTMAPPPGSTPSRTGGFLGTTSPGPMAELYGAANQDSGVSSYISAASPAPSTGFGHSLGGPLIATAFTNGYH

MSI2 [3] = target: T3, MSI2 (Homo sapiens, UniProt Q96DH6); assay: FP probe displacement, 1536-well, MSI2; format: binding
T3 sequence (Q96DH6 whole entry): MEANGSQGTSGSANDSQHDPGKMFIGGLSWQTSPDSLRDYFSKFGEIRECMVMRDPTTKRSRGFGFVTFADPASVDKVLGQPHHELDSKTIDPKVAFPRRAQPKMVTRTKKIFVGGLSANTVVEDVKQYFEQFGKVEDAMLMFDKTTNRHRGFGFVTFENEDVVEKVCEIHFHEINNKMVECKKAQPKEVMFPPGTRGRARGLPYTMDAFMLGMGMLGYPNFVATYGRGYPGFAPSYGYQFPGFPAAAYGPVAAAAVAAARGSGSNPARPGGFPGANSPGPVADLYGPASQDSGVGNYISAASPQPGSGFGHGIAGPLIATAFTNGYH
Method in brief: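 Displacement of 10 nM Cy3-C9-r(GUAGUAGU) probe from 1 μM GST-MSI2 was run as a dose response in 1536-well format, with FP read using Cy3 filters. IC50 for displacement came from two independent experiments, each performed in triplicate.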

MSI2 [4] = target: T3, MSI2; assay: Orthogonal SYBR-based EMSA, inhibition of RNA binding to MSI2; conditions: 1 mM (LC), MSI Oligo #2 200 pmols, 1000 ng protein
LIN28A [5] = target: T1, LIN28A; assay: SYBR-based RNA EMSA, ssRNA oligo binding to GST-LIN28A; conditions: 200 pmols ssRNA oligo, 500 to 2500 ng GST-protein; symbols not defined
MSI1 [6] = target: T2, MSI1; assay: SYBR-based RNA EMSA, ssRNA oligo binding to GST-MSI1; conditions: 200 pmols ssRNA oligo, 500 to 2500 ng GST-protein; symbols not defined
MSI2 [7] = target: T3, MSI2; assay: SYBR-based RNA EMSA, ssRNA oligo binding to GST-MSI2; conditions: 200 pmols ssRNA oligo, 500 to 2500 ng GST-protein; symbols not defined

## COc1cccc2c1C(=O)c1c(O)c3c(c(O)c1C2=O)C[C@@](O)(C(=O)CO)C[C@@H]3O[C@H]1C[C@H](N)[C@H](O)[C@H](C)O1 [doxorubicin, reference compound]
MSI
  MSI inhibition activity in FP pilot screen, in words: inhibiting MSI binding activity

## CC[C@@]1(O)C[C@H](O[C@H]2C[C@H](N(C)C)[C@H](O)[C@H](C)O2)c2c(cc3c(c2O)C(=O)c2c(O)cccc2C3=O)[C@H]1C(=O)OC [aklavine]
MSI
  MSI inhibition activity in FP pilot screen, in words: inhibiting MSI binding activity

## CC(=O)[C@]1(O)Cc2c(O)c3c(c(O)c2[C@@H](O[C@H]2C[C@H](N)[C@H](O)[C@H](C)O2)C1)C(=O)c1ccccc1C3=O [idarubicin, reference compound]
MSI
  MSI inhibition activity in FP pilot screen, in words: inhibiting MSI binding activity

## CCCCCCCC/C=C\CCCCCCCC(=O)O [oleic acid, reference compound]
LIN28A [1]
  % inhibition of RNA binding to LIN28A (EMSA): > 80%
MSI1 [2]
  % inhibition of RNA binding to MSI1 (EMSA): > 80%
MSI2 [3]
  IC50: 29 ± 1.7 µM
MSI2 [4]
  % inhibition of RNA binding to MSI2 (EMSA): > 80%

## MSI Oligo #4: ssRNA oligo GUAGUAGUAGUAGUA, 15 nt, 4 MSI binding motifs (RNA, backbone not given here)
LIN28A [5]
  Binding affinity(EMSA) LIN28A: highest affinity
MSI1 [6]
  Binding affinity(EMSA) MSI1: highest affinity
MSI2 [7]
  Binding affinity(EMSA) MSI2: highest affinity

## CC[C@@]1(O)C[C@H](O)c2c(cc3c(c2O)C(=O)c2c(O)ccc(O)c2C3=O)[C@H]1C(=O)OC [rutilantinone]
MSI
  MSI inhibition activity in FP pilot screen, in words: inhibiting MSI binding activity

## ssRNA Oligo #8: non-specific ssRNA oligo AGGGAUCGAAAAUUG, 15 nt, no binding motif (RNA, backbone not given here)
LIN28A [5]
  Binding affinity(EMSA) LIN28A: high affinity

## COc1cccc2c1C(=O)c1c(O)c3c(c(O)c1C2=O)C[C@@](O)(C(C)=O)C[C@@H]3O[C@H]1C[C@H](N)[C@H](O)[C@H](C)O1 [daunorubicin, reference compound]
MSI
  MSI inhibition activity in FP pilot screen, in words: inhibiting MSI binding activity
